Data: ChEMBL document CHEMBL4387704, “Design, synthesis and biological evaluation of novel isoindolinone derivatives as potent histone deacetylase inhibitors” (Eur J Med Chem, 2019)
Calls of active or inactive are those of the source. The rule behind the calls is not given here.

Columns and labels:
[1] = tested on: CCRF-CEM; assay: Growth inhibition of human CCRF-CEM cells assessed as cell growth inhibition at 10 uM incubated for 48 hrs by sulforhodamine B assay; type: functional; details: read-out: GI
[2] = molecular target: Histone deacetylase 9 (Homo sapiens) (UniProt Q9UKV0); assay: Inhibition of HDAC9 (unknown origin) using Fluor de Lys substrate by fluorescence assay relative to control
Outline: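 Recombinant HDAC isoform assays run by a contract lab. Compounds in DMSO, 10-dose IC50 mode, 3-fold serial dilution from 50 μM. Duplicate runs; IC50 from curve fitting.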

[3] = tested on: Malme-3M; assay: Growth inhibition of human MALME-3M cells assessed as cell growth inhibition at 10 uM incubated for 48 hrs by sulforhodamine B assay; type: functional; details: read-out: GI
[4] = tested on: MCF7; assay: Potency index, ratio of IC50 of chidamide to IC50 of test compound against human MCF7 cells; type: functional
[5] = Volume of distribution at steady state in Sprague-Dawley rat at 1 mg/kg, iv by LC-MS/MS analysis; type: ADME, organism-based; details: in vivo, read-out: Vdss
Outline: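 Male SD rats (199-214 g), three per route, single dose 1 mg/kg iv or 10 mg/kg po. Jugular blood (~200 μL) into heparinized tubes at set times; plasma by centrifugation, protein precipitation with acetonitrile containing verapamil and glibenclamide; drug measured by LC-MS/MS.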

[6] = Clearance in Sprague-Dawley rat at 1 mg/kg, iv by LC-MS/MS analysis; type: ADME, organism-based; details: in vivo
Outline: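 Male SD rats, 199-214 g, three per route. Single iv dose of 1 mg/kg or oral dose of 10 mg/kg. About 200 μL blood drawn from the jugular vein into heparinized tubes at set times, then spun to plasma. 30 μL plasma precipitated with CH3CN containing verapamil and glibenclamide as internal standards. Plasma drug level measured by LC-MS/MS.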

Chain of Histone deacetylase 9 (Homo sapiens) (Q9UKV0 whole entry, canonical isoform): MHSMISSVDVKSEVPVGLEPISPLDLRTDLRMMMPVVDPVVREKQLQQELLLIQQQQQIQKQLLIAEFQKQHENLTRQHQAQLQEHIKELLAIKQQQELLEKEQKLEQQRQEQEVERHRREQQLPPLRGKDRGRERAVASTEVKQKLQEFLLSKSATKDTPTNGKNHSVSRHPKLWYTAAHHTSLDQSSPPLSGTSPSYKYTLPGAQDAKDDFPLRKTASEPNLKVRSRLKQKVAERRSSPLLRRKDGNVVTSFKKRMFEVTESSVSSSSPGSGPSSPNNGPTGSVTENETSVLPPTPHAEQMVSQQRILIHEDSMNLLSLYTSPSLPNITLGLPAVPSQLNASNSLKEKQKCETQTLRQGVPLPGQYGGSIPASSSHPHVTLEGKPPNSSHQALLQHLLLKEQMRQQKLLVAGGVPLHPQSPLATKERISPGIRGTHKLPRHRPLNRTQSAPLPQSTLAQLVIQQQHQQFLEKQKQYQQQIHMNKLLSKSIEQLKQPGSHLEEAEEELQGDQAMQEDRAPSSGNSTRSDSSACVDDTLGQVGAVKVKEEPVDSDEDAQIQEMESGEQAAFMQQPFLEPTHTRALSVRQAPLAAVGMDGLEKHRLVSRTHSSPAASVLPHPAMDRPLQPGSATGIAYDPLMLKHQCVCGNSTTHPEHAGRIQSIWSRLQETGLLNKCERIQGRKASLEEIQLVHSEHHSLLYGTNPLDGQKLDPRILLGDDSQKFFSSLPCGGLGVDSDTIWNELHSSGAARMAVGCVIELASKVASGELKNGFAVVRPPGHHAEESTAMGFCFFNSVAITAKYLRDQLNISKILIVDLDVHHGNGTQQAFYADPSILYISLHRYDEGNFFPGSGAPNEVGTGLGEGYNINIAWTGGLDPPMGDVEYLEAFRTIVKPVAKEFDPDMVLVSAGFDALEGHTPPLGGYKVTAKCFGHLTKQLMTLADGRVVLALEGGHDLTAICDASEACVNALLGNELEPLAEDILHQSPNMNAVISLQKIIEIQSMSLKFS

In the case of `Nc1cc(F)ccc1NC(=O)c1ccc(CNC(=O)/C=C2\NC(=O)c3ccccc32)cc1`, the inhibition of growth at 10 µM [1] is reported as 84.5%, the inhibition [2] is reported as “inactive” and the inhibition of growth at 10 µM [3] is reported as 52.6%. For the same molecule, the “Ratio IC50” value [4] was 2, the Vd [5] was 0.493 L/kg and the clearance [6] was 21.3 mL/min/kg.
